The values that follow come from PMC5617735 (Journal of the American Chemical Society, 2017).

≈ marks a conversion by molar mass, not a printed value. Non-standard residues stand in square brackets, D forms with d. Residues, ends and D or L forms follow the SMILES beside them. ξ: configuration not given here. *: point of attachment. ξI = CCC(C)C(N)C(=O)O; Butyryl = CCCC(=O)*

Assay [1] concerns Enterococcus faecalis OG1RF. As to the kind of experiment: Antibacterial assay. The settings on record: read-out: IC50, Enterococcus faecalis OG1RF. It is filed as cell-based.
Another assay concerns the target cathepsin B (Homo sapiens, UniProt P07858). Kind of assay: Cathepsin B inhibition assay. It is filed as biochemical. As to conditions: read-out: Half-maximal inhibitory concentration (IC50), Cathepsin B Inhibition.
Another assay deals with Bacillus subtilis 168. As to the kind of experiment: Antibacterial assay. It is filed as cell-based. As to conditions: read-out: IC50, Bacillus subtilis 168.
The test system of another assay is Saccharomyces pombe. Kind of assay: Antifungal assay. In kind it is cell-based. The settings on record: read-out: IC50, Saccharomyces pombe.
Assay [2] concerns Pseudomonas aeruginosa PAO1. As to the kind of experiment: Antibacterial assay. In kind it is cell-based. As to conditions: read-out: IC50, Pseudomonas aeruginosa PAO1.
In assay [3] the test system is Staphylococcus aureus Newman. As to the kind of experiment: Antibacterial assay. In kind it is cell-based. As to conditions: read-out: IC50, Staphylococcus aureus Newman.
The subject of another assay is Saccharomyces cerevisiae. As to the kind of experiment: Antifungal assay. In kind it is cell-based. As to conditions: read-out: IC50, Saccharomyces cerevisiae.
For a further assay, the system named is E. coli K12. Kind of assay: Antibacterial assay. As to conditions: read-out: IC50, E. coli K12. In kind it is cell-based.
Another assay relates to surR. As to the kind of experiment: RT-qPCR of surR expression upon elicitor exposure. In kind it is cell-based, Streptomyces albus J1074. As to conditions: wt S. albus, vs DMSO control. A general note: Real-time PCR tracks product formation cycle by cycle.
The subject of assay [4] is ΔsurR S. albus secondary metabolite production. As to the kind of experiment: HPLC-Qtof-MS of sur metabolite production in ΔsurR strain treated with elicitor. In kind it is cell-based, Streptomyces albus J1074. As to conditions: for increase in the production of surugamide I: HPLC-Qtof-MS; for upregulation of acyl-surugamide A / upregulation of albucyclone A: estimate based on lower limit of detection.

The subject of a further assay is S. albus. As to the kind of experiment: Growth inhibition of S. albus by elicitors. It is filed as cell-based, Streptomyces albus J1074.
Assay [5] has as its system sur cluster (surA and surC transcripts). As to the kind of experiment: RT-qPCR of sur cluster expression. In kind it is cell-based, Streptomyces albus J1074. As to conditions: for upregulation of surC: at optimal elicitor concentration (~23 μM etoposide, ~30 μM ivermectin), vs DMSO; for elicitor concentration yielding optimal upregulation of sur: dose-response; for elicitor concentration yielding optimal upregulation of sur / induction of surA and surC: RT-qPCR; for induction of surA and surC: wt S. albus, vs DMSO control. A digest of the protocol:
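Wild-type S. albus J1074 cultures were exposed to the test compound, with DMSO as the negative control. surA and surC mRNA were measured by RT-qPCR and expressed as fold-change versus the DMSO control. For the dose-response, concentrations were multiples of a base level: 1x equals 5.7 μM or 7.6 μM final, depending on the elicitor.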

The next assay deals with strains tested. Kind of assay: Antibacterial and antifungal assays. It is filed as cell-based.
A further assay has as its system recA and lexA. As to the kind of experiment: RT-qPCR of SOS response genes recA and lexA. It is filed as cell-based, Streptomyces albus J1074. As to conditions: S. albus.

For surugamide J [compound 14], the IC50 (in [1]; at cathepsin B; with Bacillus subtilis 168; with Saccharomyces pombe; in [2]; in [3]) was above 100 µM throughout. In addition, the IC50 in the assay on Saccharomyces cerevisiae and in the assay with E. coli K12 was above 100 µM in each case.

Regarding `CC[C@@H](C)[C@H]1NC(=O)[C@H](C(C)C)NC(=O)[C@@H](C)NC(=O)[C@H](C(C)C)NC(=O)[C@@H](CC(C)C)NC(=O)[C@@H](Cc2ccccc2)NC(=O)[C@H](C(C)C)NC(=O)[C@H](CCCCN)NC1=O` [compound 12, surugamide H] (cyclo(KV[dF][dL]V[dA]V[dI])), the IC50 on cathepsin B was 12.4 µM.

Regarding `COc1cc([C@@H]2c3cc4c(cc3[C@@H](O[C@@H]3O[C@@H]5CO[C@@H](C)O[C@H]5[C@H](O)[C@H]3O)[C@H]3COC(=O)[C@H]23)OCO4)cc(OC)c1O` [etoposide], in the assay with surR, the “down-regulation of surR expression” value was 2–2.5 fold. Also, in [4], the “increase in the production of surugamide I” value is on record as above 35 fold, the “upregulation of acyl-surugamide A” value was above 40 fold and the “upregulation of albucyclone A” value is above 50 fold. Also, in the assay with S. albus (Streptomyces albus, read-out: half-maximal inhibitory concentration (IC50) on S. albus), the IC50 came to 10 µg/mL (≈ 17 µM). Also, in assay [5], the “upregulation of surC” value is listed as ~ 10 fold; the “elicitor concentration yielding optimal upregulation of sur” value is recorded as ~ 23 μM; the “induction of surA and surC” value came out at 3 fold.

In the case of `CCCC(=O)NCCCC[C@@H]1NC(=O)C(C(C)CC)NC(=O)C(C(C)CC)NC(=O)[C@@H](C)NC(=O)C(C(C)CC)NC(=O)[C@@H](CC(C)C)NC(=O)[C@@H](Cc2ccccc2)NC(=O)[C@H]([C@@H](C)CC)NC1=O` (stereo partly drawn) [compound 15, acyl-surugamide A] (cyclo(I[dF][dL][ξI][dA][ξI][ξI]K(Butyryl))), the IC50 in assay [1] was above 100 µM; at cathepsin B, 43.3 µM; in the assay on Bacillus subtilis 168, 21.7 µM; in the assay on Saccharomyces pombe, 32.5 µM; in [2] it was above 100 µM; in assay [3] it was 27.4 µM. Moreover, the IC50 was 3.5 µM with Saccharomyces cerevisiae and above 100 µM with E. coli K12.

As for albuquinone A [compound 22], the IC50 (in assay [1]; in the assay with Bacillus subtilis 168; in the assay on Saccharomyces pombe; in assay [2]; in [3]; in the assay with Saccharomyces cerevisiae) was above 100 µM each time. The IC50 in the assay on E. coli K12 was above 100 µM. Moreover, in the assay on strains tested, the “antibiotic activity against the strains tested” value is recorded as “did not reveal significant antibiotic activity”.

Regarding surugamide I [compound 13], the IC50 at cathepsin B turned out to be 9 µM.

albucyclone F [compound 21]: the IC50 (in [1]; at cathepsin B; in the assay on Bacillus subtilis 168; in the assay with Saccharomyces pombe; in assay [2]; in [3]) was above 100 µM each time. Besides, the IC50 in the assay with Saccharomyces cerevisiae and in the assay with E. coli K12 was above 100 µM in each case.

Regarding `CC[C@@H](C)[C@H]1NC(=O)[C@H](C(C)C)NC(=O)[C@@H](C)NC(=O)[C@H](C(C)C)NC(=O)[C@@H](CC(C)C)NC(=O)[C@@H](Cc2ccccc2)NC(=O)[C@H]([C@@H](C)CC)NC(=O)[C@H](CCCCN)NC1=O` [compound 11, surugamide G] (cyclo(I[dF][dL]V[dA]V[dI]K)), the IC50 (in assay [1]; on cathepsin B; in the assay on Bacillus subtilis 168; with Saccharomyces pombe; in assay [2]; in assay [3]) was above 100 µM throughout. The IC50 with Saccharomyces cerevisiae and in the assay on E. coli K12 was above 100 µM in each case.

Regarding `CC(C)[C@@]1(NC(=O)[C@@H]2C[C@@H]3c4cccc5[nH]cc(c45)C[C@H]3N(C)C2)O[C@@]2(O)[C@@H]3CCCN3C(=O)[C@H](Cc3ccccc3)N2C1=O` [dihydroergocristine], the “induction of surA and surC” value in [5] amounted to 3 fold.

ivermectin: in the assay with surR, the “down-regulation of surR expression” value was 2–2.5 fold. Moreover, in assay [4], the “increase in the production of surugamide I” value was above 35 fold, the “upregulation of acyl-surugamide A” value is above 40 fold and the “upregulation of albucyclone A” value is on record as above 50 fold. Further, in the assay with S. albus (at the concentrations employed), the “inhibition of S. albus growth” value was “did not inhibit S. albus growth”. The “induction of recA and lexA” value in the assay on recA and lexA is listed as “no changes”. In assay [5], the “upregulation of surC” value came out at 4.5 fold; the “elicitor concentration yielding optimal upregulation of sur” value is listed as ~ 30 μM; the “induction of surA and surC” value is 3 fold.

As to albucyclone A [compound 16], the IC50 at cathepsin B was above 100 µM.
